# DAX1 inh-1: DAX1 (NR0B1) inhibition, primary screen; HEK293T StAR-luciferase reporter, SF-1/DAX-1 repression relief; inhibition, % at 6.8 µM; 1.1% of 370,000 active;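 active = inhibition above the mean over all tested compounds plus 3 SD, cut at about 3.6% in these data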;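 also: 0% = DAX-1 cells with DMSO and 100% = cells lacking DAX-1 with DMSO; higher inhibition means more luminescence from relief of DAX-1 repression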
# GASC-1 inh: blocks human GASC-1 demethylase activity. AID 2099. inhibition, % at 2.35 µM. Q9H3R0. 0.069% of 330,000 active. GST-JMJD2C(1-420) H3K9me3 demethylation, DELFIA europium;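 active = more than half of a compound's replicate wells show inhibition beyond 50%, single wells judged on their own value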;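 also: signal counts dimethyl H3K9 product captured on neutravidin plate; 0% = median of DMSO wells and 100% = 0.3 times that DMSO median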
# Target sequence (Q9H3R0 1-420 limits assumed): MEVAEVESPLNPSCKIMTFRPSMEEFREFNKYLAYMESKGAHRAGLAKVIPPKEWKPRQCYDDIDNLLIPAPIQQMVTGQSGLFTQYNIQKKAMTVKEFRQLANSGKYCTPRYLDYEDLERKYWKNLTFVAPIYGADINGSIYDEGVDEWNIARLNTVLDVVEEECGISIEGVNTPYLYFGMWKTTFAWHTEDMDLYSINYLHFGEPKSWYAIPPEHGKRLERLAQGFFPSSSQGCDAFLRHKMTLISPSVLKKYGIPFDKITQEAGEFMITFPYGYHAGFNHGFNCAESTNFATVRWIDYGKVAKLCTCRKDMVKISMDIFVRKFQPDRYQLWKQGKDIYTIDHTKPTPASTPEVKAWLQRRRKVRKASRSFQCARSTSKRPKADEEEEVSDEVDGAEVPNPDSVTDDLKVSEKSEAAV
# NR2E3 ag-1: activates human photoreceptor nuclear receptor NR2E3; Q9Y5X4; GST-NR2E3/biotin-RetCOR TR-FRET, 1536-well; inhibition of corepressor binding, % at 4.78 µM; 0.12% of 320,000 active; AID 2300;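 active = percent inhibition above the cutoff of mean plus 3 SD of all tested compounds, set per screening campaign, cut at about 20% in these data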;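 also: 0% = DMSO wells and 100% = biotin wells as full block of FRET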
#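 Material – GST-tagged NR2E3 plus biotinylated RetCOR corepressor · Quantity – NR2E3 fusion 1.35 nM · Times – 5 h incubation at 4 °C · Medium – pH 7.5 Tris-based buffer · Technique – TR-FRET, Eu(K)-anti-GST donor, streptavidin-D2 acceptor, ex 340, em 617/671 nm · Benchmarks – high control biotin, low control 0.6% DMSO · Format – 1536-well plates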
# SMARCA2 act: SMARCA2 function activation, primary screen | MG213 cells, MMTV-luciferase reporter, dexamethasone, overnight | activation, % at 9.1 µM | 1% of 370,000 active | AID 652017; in the data active = activation above about 7.8%;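 also: 0% = vehicle wells and 100% = reference activator wells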
# DAX1 inh-2: inhibitors of human orphan nuclear receptor DAX1 (NR0B1). inhibition, % at 6.75 µM. 0.99% of 340,000 active. HEK293 Gal4-DAX1 luciferase reporter, luminescence. P51843. AID 504766;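 active = inhibition above the mean over all tested compounds plus 3 SD, cut at about 4.2% in these data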;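 also: 0% = DAX1-transfected cells with DMSO and 100% = empty-vector control cells with DMSO; inhibition shows as a rise in luminescence from relieved DAX1 repression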
# Target sequence (P51843 207-470 limits assumed): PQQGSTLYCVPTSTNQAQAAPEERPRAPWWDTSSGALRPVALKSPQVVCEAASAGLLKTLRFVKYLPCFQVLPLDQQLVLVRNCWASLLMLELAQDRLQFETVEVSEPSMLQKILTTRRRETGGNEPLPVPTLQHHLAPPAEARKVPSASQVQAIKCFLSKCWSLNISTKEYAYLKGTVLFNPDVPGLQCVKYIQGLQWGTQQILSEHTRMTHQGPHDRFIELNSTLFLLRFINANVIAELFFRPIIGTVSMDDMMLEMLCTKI
# NR2E3 ag-2: activates human NR2E3 receptor; 0.35% of 360,000 active; Q9Y5X4; CHO-S Gal4-NCOR/VP16-NR2E3 two-hybrid, luciferase; inhibition of corepressor binding, % at 3.98 µM;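 active = inhibition above the mean of all tested compounds plus 3 SD, cut at about 70% in these data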;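 also: 0% = DMSO with NR2E3 transfected cells and 100% = cells lacking NR2E3 construct; higher means lower luciferase signal from less NR2E3 corepressor binding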
# SMARCA2 conf: confirmation of SMARCA2 (BRM) function activators | shares compounds with SMARCA2 act | activation, % at 9.1 µM | 30% of 3,500 active | MG213 cells, MMTV-luciferase with dexamethasone, luminescence, overnight; MG213 cells expressing E1A, Rb sequestered; DMSO wells 0%, reference activator 100%;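 active = activation above its plate's cutoff, the mean activation of tested wells plus 3 SD, cut at about 7.9% in these data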
# GAL4-VP16 Luc: GAL4-VP16 reporter activation counter-screen; shares compounds with SMARCA2 act; HEK293 GAL4-VP16 pG5luc reporter, luciferase luminescence; scaled: DMSO wells 0%, SAHA wells 100%; activation, % at 9.1 µM; 41% of 3,500 active; AID 686939;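 active = activation above the solvent-only control well mean plus 3 SD, averaged across control plates, cut at about 5.2% in these data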
# An asterisk follows results filed as active; i = inactive; x = no result given. Rows were chosen to be rich in hits. Some 3.2% of all compounds tested hit in one or more screens of this group.
SMILES,DAX1 inh-1,GASC-1 inh,NR2E3 ag-1,SMARCA2 act,DAX1 inh-2,NR2E3 ag-2,SMARCA2 conf,GAL4-VP16 Luc
N#Cc1cc(-c2ccccc2)nnc1Sc1ccc(F)cc1,1,15,0,2,0,3,x,x
Cc1cccc(Cc2cnc(NC(=O)c3ccc(C)o3)s2)c1,3,-11,-5,11*,2,22,7,4
COC(=O)[C@]12CCCCC=C1N(Cc1ccc(OC)cc1)C(=O)[C@@H]2CC(=O)NCc1ccccc1,-1,x,x,-3,x,x,x,x
Nc1c(-c2ccccc2)c(CN2CCOCC2)nn1-c1ccccc1,-1,-8,2,12*,-1,-3,-2,1
CC/C(=N\NC(=S)Nc1cccc(C)c1)c1ccccc1,1,11,1,2,-2,27,x,x
CC(C)CNc1ccc2c(c1)OC[C@@H](CC(C)C)NS2(=O)=O,1,x,x,-3,x,x,x,x
c1ccc(-c2nnc(-c3ccco3)o2)cc1,2,6,1,8.4*,3,-90,7,9.0*
CC(COc1ccc(C(C)C)cc1)NC(=O)c1ccc(Br)o1 (stereo not drawn),1,0,-2,10*,1,35,6,0
CC(C)C1N=C2c3ccccc3N=C(SCC(=O)NCCc3ccc(S(N)(=O)=O)cc3)N2C1=O (stereo not drawn),-1,-14,1,9.4*,0,7,-2,-1
Cc1cccc(C(=O)O/N=C(\N)c2ccc(Cl)cc2)c1,0,-9,3,9.0*,1,-35,8,5
Cn1cccc1/C=C1\CCc2ccccc2C1=O,3,-3,3,-1,-4,-121,x,x
CCCCc1ccc(NC(=O)CC(C)C)cc1,1,-11,-1,9.7*,1,-48,4,4
CCn1cc(C(=O)N2CCCC(N3CCN(c4ccccc4C)CC3)C2)cn1 (stereo not drawn),0,-18,0,12*,0,-15,-4,1
COc1ccc(CCc2ccnc3ccccc23)cc1,-2,x,x,-4,-1,-29,x,x
COc1ccc(-c2cc(C(=O)Nc3ccc(NC(C)=O)cc3)[nH]n2)c(C)c1,2,x,x,9.6*,x,-19,3,2
COC(=O)[C@]12C[C@H](CC(=O)N3CCCC3)C(=O)N(Cc3ccco3)C1=C[C@H](C(C)C)O[C@@H]2C1CC1,0,x,x,-3,x,x,x,x
CCOCCCNC(=O)/C(C#N)=C/c1ccc([N+](=O)[O-])o1,0,-1,0,12*,0,18,-16,2
Cc1ccc(NCCC(=O)c2cccs2)cc1,4.2*,-35,-3,11*,2,-82,7,14*
COc1ccccc1NC(=O)C/C(C)=N/NC(=O)c1ccccn1,2,29,4,12*,3,-124,-1,3
CCc1nnc2n1N=C(c1ccc(-c3cc(Cl)ccc3Cl)o1)CS2,0,5,0,8.9*,0,-24,1,2
Nc1ccn([C@@H]2O[C@H](CO)[C@@H](O)[C@@H]2O)c(=O)n1,-4,3,-2,-1,-4,-23,x,x
COc1cc(NC(=O)C/C(C)=N/NC(=O)c2ccccn2)c(OC)cc1Cl,2,-14,1,3,1,-104,x,x
COc1ccc(C2CC(=O)c3ccccc3O2)cc1 (stereo not drawn),1,-6,5,8.6*,1,-118,8,3
CCN(CC)CCn1c(NC(=O)c2ccc(Cl)cc2)nc2ccccc21,1,12,5,2,0,-30,x,x
COC(=O)[C@]12C[C@H](CC(=O)NCCCN3CCCC3=O)C(=O)N(Cc3ccco3)C1=C[C@H](C(C)(C)C)O[C@@H]2C,-1,x,x,-6,x,x,x,x
SMILES,DAX1 inh-1,GASC-1 inh,NR2E3 ag-1,SMARCA2 act,DAX1 inh-2,NR2E3 ag-2,SMARCA2 conf,GAL4-VP16 Luc
CC[C@@H](OP(=O)(O)[C@@H](C)N)C(=O)O,-1,x,x,-1,x,x,x,x
COc1ccc(NC(=O)C2C(c3ccc4c(c3)OCO4)=Nc3ccccc3N2C(C)=O)cc1 (stereo not drawn),2,x,x,9.2*,x,x,8.0*,6.4*
Cc1ccc(-c2nc(CSCC(=O)N3CCOCC3)c(C)o2)cc1,-1,5,-3,-5,-2,-24,x,x
CC(=O)c1ccc(N2CCN(S(=O)(=O)c3ccc4c(c3)C(Cl)(Cl)C(=O)N4)CC2)cc1,1,x,x,10*,x,10,4,1
COc1ccccc1CNc1ncnc2c1cnn2-c1ccccc1,2,3,0,8.2*,1,-49,1,4
COC(=O)c1cc(-c2cnc(OC)nc2OC)c(=O)n2c1CCC2,-1,x,x,-2,x,x,x,x
CCOC(=O)CSC1=NC(=O)/C(=C\c2ccc(Cl)cc2)S1,1,12,0,9.3*,-1,-110,5,4
CC(=O)c1ccc(NC(=S)NCCc2cccc(Cl)c2)cc1,3,-29,3,8.0*,3,-114,5,11*
CCC(=O)N1CCC1(C)C(=O)Nc1cc(-c2ccccc2)nn1C (stereo not drawn),3,x,x,10*,x,-73,1,7.4*
Brc1ccc(-c2nnc(-c3ccco3)o2)cc1,1,7,-3,6,2,-123,x,x
O=C(/C=C/c1ccccc1Cl)NCc1ccccc1,-1,-1,-1,11*,0,-40,2,2
CN1CCN(c2nc(-c3cc4ccccc4o3)cs2)CC1,1,-1,2,2,1,-45,x,x
O=C(NN=C1CCCCCC1)c1ccncc1,0,0,x,0,0,-22,x,x
CCc1ccccc1NC(=O)C1CCC(=O)N(c2ccc(OC)cc2)C1c1ccc(OC)cc1 (stereo not drawn),2,x,x,9.6*,x,x,-1,0
COc1cccc(NC(=O)n2ccc3ccc(-c4ccc5cc[nH]c5c4)cc32)c1,-2,x,x,-1,x,x,x,x
COC(=O)[C@]12C[C@H](CC(=O)NCCc3ccccc3OC)C(=O)N(Cc3cccc4ccccc34)C1=C[C@H](COCc1ccccc1)O[C@@H]2C,-1,x,x,-6,x,x,x,x
C/C(=N\NC(=O)c1ccccc1)c1ccc(NC(=O)c2cccs2)cc1,1,4,-4,2,0,-25,x,x

# Source: PubChem (several laboratories)
